Results taken from ChEMBL document CHEMBL1126822, “7 alpha-Methyl- and 11 beta-ethoxy-substitution of [125I]-16 alpha-iodoestradiol: effect on estrogen receptor-mediated target tissue uptake” (J Med Chem, 1993).

Experiments:
Rattus norvegicus [1] = assay: Tissue uptake (muscle) of [125I]- after administration of [125I]-labeled compound to immature female rats (n=3) in the absence of 60 microg coinjected estradiol after 24 hours; assay type: ADME, organism-based; settings: in vivo
Outline: (§1)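 Immature female Fischer rats, 24 days old, 55-60 g, unanesthetized in retention cages, given HPLC-purified 125I-labeled steroid (3 μCi, 111 kBq) via lateral tail vein in 200 μL of 9% ethanol-saline with 1% Tween-80. The blocking group was coinjected with 60 μg unlabeled estradiol and sampled at 1 h. Animals were killed under ether at 0.5-24 h. Tissues were KCl-washed, blotted, weighed and gamma-counted. Results are % ID/g, with variation as small-sample-corrected %CV.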

Rattus norvegicus [2] = assay: Tissue uptake (muscle) of [125I]- after administration of [125I]-labeled compound to immature female rats (n=3) in the presence of 60 microg coinjected estradiol after 1 hour; assay type: ADME, organism-based; settings: in vivo; outline: as §1
Rattus norvegicus [3] = assay: Tissue uptake (muscle) of [125I]- after administration of [125I]-labeled compound to immature female rats (n=4) in the absence of 60 microg coinjected estradiol after 5 hours; assay type: ADME, organism-based; settings: in vivo; outline: as §1
Rattus norvegicus [4] = assay: Tissue uptake (fat) of [125I]- after administration of [125I]-labeled compound to immature female rats (n=3) in the absence of 60 microg coinjected estradiol after 0.5 hours; assay type: ADME, organism-based; settings: in vivo; outline: as §1
Rattus norvegicus [5] = assay: Tissue uptake (fat) of [125I]- after administration of [125I]-labeled compound to immature female rats (n=3) in the absence of 60 microg coinjected estradiol after 24 hours; assay type: ADME, organism-based; settings: in vivo; outline: as §1
Rattus norvegicus [6] = assay: Tissue uptake (fat) of [125I]- after administration of [125I]-labeled compound to immature female rats (n=4) in the absence of 60 microg coinjected estradiol after 2 hours; assay type: ADME, organism-based; settings: in vivo; outline: as §1
Rattus norvegicus [7] = assay: Tissue uptake (fat) of [125I]- after administration of [125I]-labeled compound to immature female rats (n=4) in the absence of 60 microg coinjected estradiol after 5 hours; assay type: ADME, organism-based; settings: in vivo; outline: as §1
Rattus norvegicus [8] = assay: Tissue uptake (fat) of [125I]- after administration of [125I]-labeled compound to immature female rats (n=5) in the absence of 60 microg coinjected estradiol after 1 hour; assay type: ADME, organism-based; settings: in vivo; outline: as §1
Rattus norvegicus [9] = assay: Tissue uptake (kidneys) of [125I]- after administration of [125I]-labeled compound to immature female rats (n=3) in the presence of 60 microg coinjected estradiol after 1 hour; assay type: ADME, organism-based, Kidney; settings: in vivo; outline: as §1
Rattus norvegicus [10] = assay: Tissue uptake (kidneys) of [125I]- after administration of [125I]-labeled compound to immature female rats (n=4) in the absence of 60 microg coinjected estradiol after 2 hours; assay type: ADME, organism-based, Kidney; settings: in vivo; outline: as §1
Rattus norvegicus [11] = assay: Tissue uptake (kidneys) of [125I]- after administration of [125I]-labeled compound to immature female rats (n=4) in the absence of 60 microg coinjected estradiol after 5 hours; assay type: ADME, organism-based, Kidney; settings: in vivo; outline: as §1
Rattus norvegicus [12] = assay: Tissue uptake (liver) of [125I]- after administration of [125I]-labeled compound to immature female rats (n=4) in the absence of 60 microg coinjected estradiol after 2 hours; assay type: ADME, organism-based; settings: in vivo; outline: as §1
Rattus norvegicus [13] = assay: Tissue uptake (lungs) of [125I]- after administration of [125I]-labeled compound to immature female rats (n=3) in the presence of 60 microg coinjected estradiol after 1 hour; assay type: ADME, organism-based; settings: in vivo; outline: as §1
Rattus norvegicus [14] = assay: Tissue uptake (lungs) of [125I]- after administration of [125I]-labeled compound to immature female rats (n=4) in the absence of 60 microg coinjected estradiol after 2 hours; assay type: ADME, organism-based; settings: in vivo; outline: as §1
Rattus norvegicus [15] = assay: Tissue uptake (lungs) of [125I]- after administration of [125I]-labeled compound to immature female rats (n=5) in the absence of 60 microg coinjected estradiol after 1 hour; assay type: ADME, organism-based; settings: in vivo; outline: as §1
Rattus norvegicus [16] = assay: Tissue uptake (plasma) of [125I]- after administration of [125I]-labeled compound to immature female rats (n=4) in the absence of 60 microg coinjected estradiol after 2 hours; assay type: ADME, organism-based; settings: in vivo; outline: as §1
Rattus norvegicus [17] = assay: Tissue uptake (plasma) of [125I]- after administration of [125I]-labeled compound to immature female rats (n=4) in the absence of 60 microg coinjected estradiol after 5 hours; assay type: ADME, organism-based; settings: in vivo
Outline: (§2)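 Immature female Fischer rats, 24 days old, 55-60 g, unanesthetized in retention cages, got HPLC-purified n.c.a. 125I-labeled steroid (3 μCi, 111 kBq) by lateral tail vein. Dose was given in 200 μL saline with 9% ethanol and 1% Tween-80. Deep ether anesthesia, axillary artery cut; tissues KCl-washed, blotted, weighed, gamma-counted as % ID/g; variation as small-sample-corrected %CV.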

Rattus norvegicus [18] = assay: Tissue uptake (spleen) of [125I]- after administration of [125I]-labeled compound to immature female rats (n=3) in the absence of 60 microg coinjected estradiol after 0.5 hours; assay type: ADME, organism-based; settings: in vivo; outline: as §2
Rattus norvegicus [19] = assay: Tissue uptake (spleen) of [125I]- after administration of [125I]-labeled compound to immature female rats (n=3) in the absence of 60 microg coinjected estradiol after 24 hours; assay type: ADME, organism-based; settings: in vivo; outline: as §2
Rattus norvegicus [20] = assay: Tissue uptake (plasma) of [125I]- after administration of [125I]-labeled compound to immature female rats (n=3) in the absence of 60 microg coinjected estradiol after 0.5 hours; assay type: ADME, organism-based; settings: in vivo; outline: as §1
Rattus norvegicus [21] = assay: Tissue uptake (plasma) of [125I]- after administration of [125I]-labeled compound to immature female rats (n=3) in the absence of 60 microg coinjected estradiol after 24 hours; assay type: ADME, organism-based; settings: in vivo; outline: as §1
Rattus norvegicus [22] = assay: Tissue uptake (thyroid) of [125I]- after administration of [125I]-labeled compound to immature female rats (n=3) in the absence of 60 microg coinjected estradiol after 24 hours; assay type: ADME, organism-based, Thyroid gland; settings: in vivo; outline: as §2
Rattus norvegicus [23] = assay: Tissue uptake (blood) of [125I]- after administration of [125I]-labeled compound to immature female rats (n=5) in the absence of 60 microg coinjected estradiol after 1 hour; assay type: ADME, organism-based; settings: in vivo; outline: as §1
Rattus norvegicus [24] = assay: Tissue uptake (uterus) of [125I]- after administration of [125I]-labeled compound to immature female rats (n=3) in the absence of 60 microg coinjected estradiol. (0.5 hours after injection) (% coefficient of variation); assay type: ADME, organism-based; settings: in vivo; outline: as §2
Rattus norvegicus [25] = assay: Tissue uptake (blood) of [125I]- after administration of [125I]-labeled compound to immature female rats (n=3) in the absence of 60 microg coinjected estradiol. (24 hours after injection) (% coefficient of variation); assay type: ADME, organism-based; settings: in vivo; outline: as §1
[26] = target: Estrogen receptor (Mus musculus) (UniProt O08537+P19785); assay: Binding affinity at murine estrogen receptor by [3H]estradiol displacement.; assay type: protein assay
Outline: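 Competitive binding in murine uterine cytoplasmic extracts, incubated 18 h at 0-4 °C with 20 nM [3H]estradiol, with or without competing steroids from 2 nM to 20 μM. RBA = 100 × ratio of competitor to unlabeled estradiol concentration giving 50% competition of specific [3H]estradiol binding. Mean of three experiments with SD.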

Rattus norvegicus [27] = assay: Tissue uptake (brain) of [125I]- after administration of [125I]-labeled compound to immature female rats (n=5) in the absence of 60 microg coinjected estradiol after 1 hour; assay type: ADME, organism-based; settings: in vivo; outline: as §1
Rattus norvegicus [28] = assay: Tissue uptake (brain) of [125I]- after administration of [125I]-labeled compound to immature female rats (n=4) in the absence of 60 microg coinjected estradiol after 5 hours; assay type: ADME, organism-based; settings: in vivo; outline: as §1
Rattus norvegicus [29] = assay: Tissue uptake (uterus) of [125I]- after administration of [125I]-labeled compound to immature female rats (n=3) in the absence of 60 microg coinjected estradiol after 0.5 hours; assay type: ADME, organism-based; settings: in vivo; outline: as §2

Chain of Estrogen receptor (Mus musculus) (O08537 whole entry, looked up): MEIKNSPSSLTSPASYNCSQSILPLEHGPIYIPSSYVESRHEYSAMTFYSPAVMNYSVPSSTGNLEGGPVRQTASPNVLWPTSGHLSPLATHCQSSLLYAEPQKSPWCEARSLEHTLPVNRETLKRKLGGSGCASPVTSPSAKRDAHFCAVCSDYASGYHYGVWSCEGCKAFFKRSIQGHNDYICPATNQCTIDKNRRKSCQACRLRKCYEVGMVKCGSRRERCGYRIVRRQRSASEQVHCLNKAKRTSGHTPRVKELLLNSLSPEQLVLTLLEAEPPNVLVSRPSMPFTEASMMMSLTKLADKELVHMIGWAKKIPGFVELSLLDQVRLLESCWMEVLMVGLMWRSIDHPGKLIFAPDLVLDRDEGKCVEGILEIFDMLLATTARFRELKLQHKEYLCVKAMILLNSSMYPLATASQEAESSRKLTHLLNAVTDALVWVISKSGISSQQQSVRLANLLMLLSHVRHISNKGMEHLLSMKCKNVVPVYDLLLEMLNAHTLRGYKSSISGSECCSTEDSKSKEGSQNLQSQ
Chain of Estrogen receptor (Mus musculus) (P19785 whole entry, looked up): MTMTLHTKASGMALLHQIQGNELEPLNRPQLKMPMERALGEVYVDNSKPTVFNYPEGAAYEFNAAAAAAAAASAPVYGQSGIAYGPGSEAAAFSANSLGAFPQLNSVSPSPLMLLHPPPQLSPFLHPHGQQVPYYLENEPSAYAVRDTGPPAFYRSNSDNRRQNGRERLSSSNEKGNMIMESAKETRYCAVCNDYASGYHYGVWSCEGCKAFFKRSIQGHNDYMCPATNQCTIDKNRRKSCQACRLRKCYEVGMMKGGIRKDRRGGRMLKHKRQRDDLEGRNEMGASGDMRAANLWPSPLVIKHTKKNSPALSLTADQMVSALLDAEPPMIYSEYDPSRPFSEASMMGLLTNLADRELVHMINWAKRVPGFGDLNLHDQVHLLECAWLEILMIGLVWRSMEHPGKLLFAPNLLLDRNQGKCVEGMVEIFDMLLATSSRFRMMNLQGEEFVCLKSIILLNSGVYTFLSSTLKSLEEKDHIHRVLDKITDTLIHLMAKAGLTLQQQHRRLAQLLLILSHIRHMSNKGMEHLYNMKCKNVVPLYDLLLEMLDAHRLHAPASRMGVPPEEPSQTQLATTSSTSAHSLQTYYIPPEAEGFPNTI

Row | ID/g (Rattus norvegicus [1]) [%] | ID/g (Rattus norvegicus [2]) [%] | ID/g (Rattus norvegicus [3]) [%] | ID/g (Rattus norvegicus [4]) [%] | ID/g (Rattus norvegicus [5]) [%] | ID/g (Rattus norvegicus [6]) [%] | ID/g (Rattus norvegicus [7]) [%] | ID/g (Rattus norvegicus [8]) [%] | ID/g (Rattus norvegicus [9]) [%] | ID/g (Rattus norvegicus [10]) [%] | ID/g (Rattus norvegicus [12]) [%] | ID/g (Rattus norvegicus [13]) [%] | ID/g (Rattus norvegicus [14]) [%] | ID/g (Rattus norvegicus [15]) [%] | ID/g (Rattus norvegicus [18]) [%] | ID/g (Rattus norvegicus [19]) [%] | ID/g (Rattus norvegicus [22]) [%] | ID/g (Rattus norvegicus [23]) [%] | relative binding affinity (RBA) [26] | Compound | other results
1 | 0.01 | 0.27 | 0.06 | 2.2 | 0.03 | 1.12 | 0.38 | 1.79 | 0.51 | 0.5 | 1.09 | 0.43 | 0.32 | 0.54 | 0.57 | 0.08 | 334.84 | 0.38 | 55.2 | C[C@@H]1Cc2cc(O)ccc2[C@H]2CC[C@]3(C)[C@@H](O)[C@H](I)C[C@H]3[C@H]12 | ID/g (Rattus norvegicus [11]): 0.25%; ID/g (Rattus norvegicus [16]): 0.49%; ID/g (Rattus norvegicus [17]): 0.41%; ID/g (Rattus norvegicus [20]): 0.68%; ID/g (Rattus norvegicus [21]): 0.04%; ID/g (Rattus norvegicus [24]): 4.32%; ID/g (Rattus norvegicus [25]): 0.03%
2 | 0.13 | 0.72 | 0.35 | 2.47 | 0.15 | 0.94 | 0.52 | 1.51 | 1.61 | 1.78 | 3.24 | 1.18 | 1.01 | 1.3 | 1.44 | 0.7 | 773.37 | 1.01 | 16.5 | CCO[C@H]1C[C@]2(C)[C@@H](O)[C@H](I)C[C@H]2[C@@H]2CCc3cc(O)ccc3[C@H]21 | ID/g (Rattus norvegicus [27]): 0.39%; ID/g (Rattus norvegicus [28]): 0.14%; ID/g (Rattus norvegicus [29]): 7.85%
